Compound activity (PubChem)
SIRT5 block: SIRT5 desuccinylase inhibitors, primary screen, biochemical, fluorescence imaging, single point, set 5; NAD-dependent protein deacylase sirtuin-5, mitochondrial (Homo sapiens), Q9NXA8; inhibition, % at 15 µM; AID 652115, 2013; 1.1% of 330,000 active; Purified SirT5, succinyl-peptide AMC, trypsin-coupled fluorescence; in the data active = inhibition above about 15%; inconclusive = no clear call, values can overlap the other calls
DENV2 CPE rescue: inhibitors of DENV2 cytopathic effect, primary screen, cell-based, plate reader, single concentration | DENV2-infected cells, cytopathic effect rescue | AID 651640, 2012 | 1.7% of 350,000 active | CPE inhibition, % at 9.99 µM; in the data active = CPE inhibition above about 20%, passing the limit was not always enough; inconclusive = no clear call, values can overlap the other calls; tested in BHK-21 cells;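 note: 0% = median of neutral control wells and 100% = median of positive control wells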
E-selectin induc: E-selectin induction in HUVECs, primary screen, imaging, HUVEC, immunofluorescence imaging, single point; normalized: neutral wells 0, TNF-alpha wells 100; activation, % at 7.58 µM; 0.37% of 260,000 active; AID 686992, 2013;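 active = mean E-selectin-positive cell signal at least 10% of the positive control, reached in at least 60% of replicates, without over 20% cell loss; inconclusive = no rule given, readout overlaps actives, possibly toxicity-flagged; inactive = the rest, including those meeting only one limit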
Target sequence (P16581 whole entry, looked up): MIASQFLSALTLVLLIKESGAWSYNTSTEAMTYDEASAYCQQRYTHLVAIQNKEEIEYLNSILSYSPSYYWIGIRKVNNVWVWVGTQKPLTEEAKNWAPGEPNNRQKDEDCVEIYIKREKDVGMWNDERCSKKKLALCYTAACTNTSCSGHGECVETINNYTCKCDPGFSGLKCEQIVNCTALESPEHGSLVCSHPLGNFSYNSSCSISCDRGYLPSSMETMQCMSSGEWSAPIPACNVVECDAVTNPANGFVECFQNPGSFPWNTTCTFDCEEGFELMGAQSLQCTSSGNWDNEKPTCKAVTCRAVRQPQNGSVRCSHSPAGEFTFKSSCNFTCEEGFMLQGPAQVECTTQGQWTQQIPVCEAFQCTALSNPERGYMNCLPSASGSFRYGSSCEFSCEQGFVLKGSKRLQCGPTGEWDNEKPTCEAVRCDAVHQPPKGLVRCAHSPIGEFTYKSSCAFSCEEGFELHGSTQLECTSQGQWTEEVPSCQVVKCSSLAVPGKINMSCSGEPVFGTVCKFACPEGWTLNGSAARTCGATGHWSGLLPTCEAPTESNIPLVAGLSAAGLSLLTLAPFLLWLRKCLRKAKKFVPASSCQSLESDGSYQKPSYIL
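Assay system: HUVEC, human umbilical vein endothelial cells / Amount: 3,000 HUVEC/well / Controls: TNF-alpha positive control, DMSO neutral control / Compound dosing: single concentration / Medium: EGM-2 over gelatin coat / Evaluation: percent E-selectin-positive cells / Signal: immunofluorescence imaging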
The depositor's hits bear a star; ? = inconclusive; . = no result given; ! = not active in a repeat. Most compounds without a hit are left out; they make up all but 2.8% or so of the library.

SMILES	SIRT5 block	DENV2 CPE rescue	E-selectin induc
C[C@H](CO)N1C[C@H](C)[C@H](CN(C)S(=O)(=O)c2ccc(F)cc2)Oc2ccc(NC(=O)Nc3ccc4c(c3)OCO4)cc2C1=O	5	-5	-16
Cc1ccc(S(=O)(=O)N(C)C[C@H]2Oc3ccc(NS(=O)(=O)c4ccc(F)cc4)cc3C(=O)N([C@H](C)CO)C[C@@H]2C)cc1	.	82*	1
C[C@@H]1CN([C@H](C)CO)C(=O)c2cc(NC(=O)Nc3ccc(C(F)(F)F)cc3)ccc2O[C@@H](C)CCCCO[C@@H]1CN(C)S(=O)(=O)c1ccc(F)cc1	-4	-1	.
COc1ccc(S(=O)(=O)N(C)C[C@H]2Oc3ccc(NS(C)(=O)=O)cc3CC(=O)N([C@@H](C)CO)C[C@@H]2C)cc1	2	5	.
C/C=C/c1ccc([C@H]2[C@H]3CN(Cc4ccccc4)CC(=O)N3[C@H]2CO)cc1	-6	2	1
C[C@@H]1CN([C@H](C)CO)C(=O)c2cc(C#C[C@@H](C)O)cnc2O[C@H]1CN(C)C(=O)c1ccccc1F	-2	0	.
C[C@H]1CN([C@@H](C)CO)C(=O)Cc2cc(NC(=O)NC3CCCCC3)ccc2O[C@@H]1CN(C)Cc1ccc(C(=O)Nc2ccccc2N)cc1	-3	32*	.
COc1ccccc1-c1ccc2c(c1)O[C@@H](CN(C)CC1CC1)[C@@H](C)CN([C@@H](C)CO)S2(=O)=O	.	.	0
O=C(C[C@H]1CC[C@@H](NC(=O)Nc2ccccc2F)[C@@H](CO)O1)NCc1ccc(-c2ccccc2)cc1	3	30*	-1
COc1ccc(-n2c3c(cc(C(=O)NCC(=O)c4ccccc4)c2=O)C(=O)CC(C)(C)C3)cc1	-2	15	0
O=C(COC(=O)c1ccc(Br)o1)Nc1ncc([N+](=O)[O-])s1	16*	2	-1
CC(C)N(C[C@@H]1[C@@H](c2ccccc2)[C@@H](CO)N1S(C)(=O)=O)C(=O)CN(C)C	-2	-5	0
O=C(C[C@H]1C[C@@H]2c3cc(NC(=O)C4CCOCC4)ccc3O[C@@H]2[C@H](CO)O1)NCc1ccccn1	0	10	1
COc1ccc(CN2CCC(C(=O)NC(c3ccc4c(c3)OCO4)c3ccccn3)CC2)cc1 (stereo not drawn)	-2	100*	.
C[C@@H]1CN([C@@H](C)CO)C(=O)c2cccc(NC(=O)CCCCCC(=O)Nc3ccccc3N)c2O[C@H]1CN(C)Cc1ccc(Oc2ccccc2)cc1	.	.	2
CO[C@H]1CN(C)C(=O)c2ccc(NC(=O)Cc3ccccc3)cc2OC[C@H](C)N(C)C[C@@H]1C	3	-5	0
N#C[C@@H]1[C@@H](c2ccc(C3=CCCCC3)cc2)[C@H](CO)N1C(=O)C1CCOCC1	-3	4	2
C[C@@H]1CN([C@@H](C)CO)C(=O)c2cc(NS(=O)(=O)c3ccccc3)ccc2O[C@@H](C)CCCCO[C@@H]1CN(C)C(=O)Nc1ccc2c(c1)OCO2	0	-4	0
C[C@@H]1CN([C@@H](C)CO)S(=O)(=O)c2ccc(C3=CCCC3)cc2O[C@H]1CN(C)C	2	9	-1
Cc1cc2nc(CSc3ccc(Cl)cc3)cc(=O)n2[nH]1	9	-10	.
O=C(Nc1ccc2c(c1)[C@H]1C[C@@H](CC(=O)N3CCCCC3)O[C@H](CO)[C@H]1O2)NC1CCCC1	-1	56*	0
CC(=O)N[C@H]1C=C[C@H](CC(=O)NCc2ccc(Cl)cc2)O[C@H]1CO	-4	32*	0
C[C@@H]1CN([C@@H](C)CO)C(=O)c2cccc(NC(=O)c3ccncc3)c2O[C@H]1CN(C)Cc1ccccc1	23*	-6	0
C[C@@H]1CN([C@H](C)CO)C(=O)c2cc(NC(=O)Nc3ccc(C(F)(F)F)cc3)ccc2O[C@@H](C)CCCCO[C@@H]1CN(C)C(=O)Nc1cccc2ccccc12	0	-8	0
Cc1ccc(S(=O)(=O)N2CCCCC2)cc1NC(=O)CCOc1ccccc1	-5	72*	.
SMILES	SIRT5 block	DENV2 CPE rescue	E-selectin induc
CC=Cc1ccc2n(c1=O)C[C@H]1[C@H](CO)[C@@H](C(=O)N[C@@H](C)c3ccccc3)[C@@H]2N1CC (mixture of isomers)	-5	4	0
COc1ccccc1NC(=O)N(C)C[C@@H]1Oc2ncc(C#CCC(C)C)cc2C(=O)N([C@@H](C)CO)C[C@H]1C	1	-10	1
COc1cccc(-c2ccc3c(c2)[C@H]2[C@H](CCN2S(=O)(=O)c2ccccc2OC)[C@@H](CO)N3)c1	1	-16	0
Cc1ccsc1C(=O)OCC(=O)N(C)c1c(N)n(Cc2ccccc2)c(=O)[nH]c1=O	-8	-3	0
C[C@H]1CN([C@@H](C)CO)C(=O)Cc2cc(NC(=O)Nc3ccc(F)cc3)ccc2O[C@H]1CN(C)C(=O)Nc1ccc(F)cc1	16*	-2	1
O=C(NC1CCCC1)N1CCCCN2[C@@H](CO)[C@@H](c3ccc(-c4ccccc4)cc3)[C@@H]2C1	-3	1	0
N#Cc1ccc(-c2ccc([C@@H]3[C@@H](CO)N4CCCCN(S(=O)(=O)c5ccccc5)C[C@H]34)cc2)cc1	0	10	0
C[C@@H]1CN([C@@H](C)CO)C(=O)c2cc(NS(=O)(=O)c3ccc(Cl)cc3)ccc2O[C@@H](C)CCCCO[C@H]1CN(C)CC1CCCCC1	.	-8	0
COc1ccc(/C=C2\SC(=S)N(CCCC(=O)Nc3cccc(C(=O)O)c3)C2=O)cc1OC	9	?	0
O=C(C[C@@H]1C=C[C@@H](NC(=O)Cc2ccccn2)[C@H](CO)O1)NCCCN1CCOCC1	4	38*	0
COc1ccc(CN(C)C[C@H]2Oc3ccc(NC(=O)CCCCCC(=O)Nc4ccccc4N)cc3CC(=O)N([C@@H](C)CO)C[C@@H]2C)cc1	10	19	0
CN=C(Nc1cc(C)nn1-c1ccccc1)c1ccccc1	-7	-11	.
C/C=C/c1ccc2c(c1)O[C@H](CN(C)C(=O)NCCC)[C@@H](C)CN([C@@H](C)CO)S2(=O)=O	1	-2	0
CCS(=O)(=O)N1CC2(C1)[C@@H](c1ccccc1)[C@@H](CO)N2Cc1ccc(F)cc1	6	1	0
CN(CC(=O)Nc1cccc(F)c1)C(=O)c1ccccc1CCc1ccccc1	1	69*	.
O=C(c1cccc(F)c1)N1CCCCN2[C@H](CO)[C@@H](c3ccc(-c4ccccc4)cc3)[C@@H]2C1	2	-13	0
C[C@@H]1CN([C@@H](C)CO)C(=O)c2cc(NS(=O)(=O)c3cccs3)ccc2O[C@@H](C)CCCCO[C@H]1CN(C)Cc1ccc(C(=O)O)cc1	1	-3	0
COc1ccc(-c2cn(CC[C@H]3CC[C@@H](NC(=O)Cc4ccccn4)[C@H](CO)O3)nn2)cc1	-3	-4	1
COc1ccc2c3c([nH]c2c1)[C@@H](CO)N(C(=O)C1CCCCC1)CC31CCN(Cc2nccs2)CC1	2	5	1
O=C(COC(=O)c1cc(=O)[nH]c2ccccc12)c1ccccc1	2	-4	-1
CC(C)(O)C#Cc1ccc([C@H]2[C@@H](CO)N3CCCCN(C(=O)c4ccc(F)cc4)C[C@H]23)cc1	1	19	0
CCN1C(=NCc2ccccc2)N[C@@H](c2ccccc2)[C@H](C(=O)OC)[C@H]1C	.	-14	.
CC(C)(C)C1CCC(=NNc2nc3ccccc3[nH]2)CC1 (stereo not drawn)	19*	?	0
